Sampled rows, rich in hits. Any-hit rate of the full collection: about 2.2%.
MT stabilizer: stabilizes microtubules in HeLa cells; % tubulin-high responders, % at 10 µM; hit rate 0.83% among 200,000; HeLa tubulin immunostaining HCS, 24 h; share of cells brighter than vehicle mean+2SD;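 active = plate Z-score above 3 for both tubulin-high and condensed-nucleus cell shares, with cell loss under 80%, at 10 µM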;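 also: anti alpha tubulin signal scored within the nucleus-defined area of each cell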
Ba/F3 V617F tox: loss of viability in JAK2V617F-driven Ba/F3 cells. AID 1446. hit rate 1.1% among 220,000. Ba/F3 EpoR-JAK2V617F viability, ATP luminescence. inhibition, % at 5.6 µM;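 active = inhibition above the campaign mean plus 3 SD over all tested compounds, cut at about 24% in these data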;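 also: cytokine-independent growth of Ba/F3 cells driven by EpoR plus mutant JAK2; 0% = DMSO-treated cells and 100% = JAK inhibitor I control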
APP 5UTR inh: APP translation inhibition. hit rate 0.82% among 190,000. inhibition, % at 2 µM. SH-SY5Y APP 5'UTR-luciferase reporter, luminescence;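 active = inhibition above a set limit, derived from the sample mean plus 3 SD, cut at about 45% in these data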
IEC-6 tox: counter-screen for KLF5 inhibitors: cytotoxicity in IEC-6 cells; IEC-6 cytotoxicity, luminescence viability; hit rate 0.78% among 290,000; inhibition, % at 5 µM; AID 1825; in the data active = inhibition above about 22%;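 also: 0% = plate median of test compound wells and 100% = cytotoxic reference compound wells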
BaF3 tox: reduces parental Ba/F3 cell viability, JAK2V617F counter-screen; inhibition, % at 5.6 µM; AID 1486; CellTiter-Glo ATP luminescence; hit rate 1.1% among 220,000;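 active = inhibition above a per-campaign cutoff, the mean inhibition of all tested compounds plus 3 SD, cut at about 27% in these data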;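 also: 0% = DMSO wells and 100% = JAK Inhibitor I control wells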
bCat nuc transl: beta-catenin nuclear translocation modulation; HeLa beta-catenin nuclear translocation, immunofluorescence imaging; nuclear translocation activity, % at 5 µM; hit rate 0.3% among 190,000; AID 1665;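 active = nuclear translocation activity above 50% at 5 µM, with a well cell count of 50 or more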;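 also: per-cell ratio of nuclear to cytoplasmic median beta-catenin stain intensity; plate controls were DMSO negative control for no effect and GSK-3 inhibitor IX positive control for full effect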
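System: HeLa cells, endogenous beta-catenin; compound dosing: 5 µM primary single dose, 0.1% DMSO, 0.02–20 µM confirmation series; incubation: 24 h compound exposure at 37°C, 5% CO2; signal: beta-catenin immunofluorescence imaging with DAPI; evaluation: % activation, nuclear-to-cytoplasmic median beta-catenin signal ratio per cell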
* hit, by the source's call; x = not tested or not shown.

SMILES | MT stabilizer | Ba/F3 V617F tox | APP 5UTR inh | IEC-6 tox | BaF3 tox | bCat nuc transl
O=C(CC1C(=O)NCCN1Cc1c(F)cccc1Cl)NCCCN1CCCC1=O (centres undefined) | x | x | x | 0 | x | x
C(#Cc1ccccc1)C[N+]1(CC#Cc2cccc3ccccc23)CCCC1 | 2 | 97* | -8 | 7 | 81* | 2
O=C(Cc1cccc(C(F)(F)F)c1)NCc1cccnc1 | x | x | x | -6 | x | x
CCOC(=O)C(C)Sc1nc2c(cnn2-c2ccc(C)cc2)c(=O)[nH]1 (centres undefined) | 43* | -4 | -12 | 6 | 1 | 1
O=C(C1c2ccccc2Oc2ccccc21)N1CCN(c2ccc(Cl)cc2)CC1 | 33* | 1 | -9 | -2 | 4 | x
O=c1c2ccccc2nc(-c2ccco2)n1CCc1ccc(O)cc1 | x | x | x | -1 | x | x
CC1=C([N+](=O)[O-])C(c2cccc(Br)c2)C2=C(N1)c1ccccc1C2=O (centres undefined) | 11* | 77* | 86* | 77* | 76* | 17
Cc1cccc(N2CC(O)(c3cccs3)[N+]3=C2CCCC3)c1 (centres undefined) | 4 | 26* | -9 | 11 | 36* | -1
O=C(/C=C/c1ccco1)Oc1cc(Br)cc(/C=N/NC(=O)c2ccccc2O)c1 | 9 | -4 | 64* | 1 | 0 | -1
COCCNC(=O)[C@H]1N2C(=O)c3ccccc3C2SC1(C)C (some centres undefined) | x | x | x | -5 | x | x
CCCCOc1ccc(C(=O)NNC(=O)C2C3CCC(C3)C2C(=O)O)cc1 (centres undefined) | x | x | x | 3 | x | x
COc1ccc(-c2c[n+](CC(=O)c3cccs3)c3n2CCC3)cc1 | x | 19 | x | 2 | 29* | 0
Cc1c(C(=O)N(CCc2ccccc2)Cc2ccccc2)cccc1[N+](=O)[O-] | x | x | x | 1 | x | x
O=C(N/N=C/c1ccc(F)cc1)c1sccc1OCc1ccc(F)cc1 | 34* | 2 | -4 | -4 | -1 | 87*
Brc1ccc2c(c1)C(c1cccnc1)=NNC(c1cccs1)=N2 | 18* | -1 | -3 | -4 | 8 | 18
COc1cc(C2C(C#N)=C(N)Oc3cc(N)ccc32)cc(OC)c1OC (centres undefined) | 18* | -4 | 95* | -1 | 3 | 71*
CCC(=O)NC1=C(Cl)C(=O)C(NC(=O)CC)=C(Cl)C1=O | x | 8 | x | 73* | 2 | 0
COc1ccccc1NC(=O)CC(=O)CSc1nnc(-c2ccc(C)cc2)n1-c1ccccc1 | 3 | -4 | 5 | -3 | -1 | 0
CCOc1ccc2nc(N3CCCC(C(=O)NCCCN4CC(C)CC(C)C4)C3)sc2c1 (centres undefined) | x | x | x | 13 | x | x
C/C(=N\NC(=O)C(c1ccccc1)c1ccccc1)c1ccccn1 | 3 | 5 | 69* | -2 | 12 | x
COc1ccc(CNC(=O)C2CC(=O)N(C3CCCC3)C2)cc1 (centres undefined) | x | x | x | -3 | x | x
Fc1ccc(-n2cc(-c3ccccc3)[n+]3c2SCC3)cc1 | 6 | 49* | -4 | -5 | 79* | -1
Cc1ccc(NC(=O)C2=C(C(=O)O)CCCC2)cc1Br | x | x | x | 3 | x | x
COc1ccc(NC(=O)CN(C)S(=O)(=O)c2cnc[nH]2)cc1Cl | x | x | x | 1 | x | x
Cc1cc(C)cc(C(=O)OCC(=O)NCc2cccs2)c1 | 2 | -4 | -1 | 3 | 2 | -2
SMILES | MT stabilizer | Ba/F3 V617F tox | APP 5UTR inh | IEC-6 tox | BaF3 tox | bCat nuc transl
CCOC(=O)c1c(C)nc2sc(C(=O)Nc3ccc(OC)cc3)c(N)c2c1-c1ccc(OC)cc1 | 24* | 2 | 2 | -5 | 7 | -6
CNc1ccc(Br)cc(C(=O)/C=C/c2cccc(Cl)c2Cl)c1=O | 9.9* | 0 | 42 | 0 | 9 | 1
O=C(/C=C/c1ccco1)NC(=S)Nc1cccc(-c2nc3ccccc3s2)c1 | 39* | 3 | -7 | 4 | 5 | x
Cc1cccc(CS(=O)(=O)Cc2ccc(C(=O)NC3CCCCCC3)o2)c1 | x | x | x | 8 | x | x
CC1CC(C)CN(S(=O)(=O)c2ccc(C(=O)NCCCn3ccnc3)cc2)C1 (centres undefined) | 5 | 6 | 73* | 4 | 4 | -1
COc1cc(CNc2ccc(C)c(C)c2)cc(OC)c1OC | 31 | 0 | -9 | 3 | -1 | 107*
O=C(O)c1nn(CCOc2cccc(Cl)c2)c(=O)c2ccccc12 | 4 | 1 | -9 | -7 | 7 | 1
O=C(Nc1ccc(Br)cn1)c1ccc(Cl)s1 | x | x | x | 10 | x | x
CC(C)NC(=O)NC(=O)COc1cccc2c1OC(C)(C)C2 | 3 | 0 | -5 | 0 | 3 | -6
CCCN1CCc2c(sc3nc(SCC)n(-c4ccc(OC)cc4)c(=O)c23)C1 | x | x | x | 0 | x | x
Cc1cccc(C(=O)N/N=C/c2cc(Br)c(Br)o2)c1 | 11* | 0 | 1 | 0 | 4 | x
Cc1ccccc1NC(=O)CSc1nc2cc3c(cc2cc1C)CCC3 | 36* | -1 | -1 | -8 | 5 | x
O=C(c1ccccc1)c1cc(Cl)ccc1N1C(=O)C=CC1=O | 4 | 6 | 80* | -2 | 11 | -3
O=C(CNC(=O)c1ccc2c(c1)OCO2)N/N=C(Br)/C=C/c1ccccc1 | 19* | -4 | 7 | -2 | -2 | -1
CCOC(=O)C1CCN(C(=O)c2ccc(Cl)c(S(=O)(=O)N3CCOCC3)c2)CC1 | 2 | -5 | 0 | 1 | 92* | -8
COc1ccc(-c2cc(C(=O)Nc3cc(Cl)ccc3O)no2)cc1 | x | x | x | -4 | x | x
CCC(=O)Nc1ccc2c(c1)nc1n2CCN(C2CCCCC2)C1 | x | -4 | 2 | -4 | -3 | 0
O=C(OCc1ccccc1Cl)c1cc([N+](=O)[O-])ccc1N1CCOCC1 | x | x | x | 8 | x | x
CCCOC(=O)C[N+](C)(C)CCOC1CC2CCC1(C)C2(C)C (centres undefined) | x | 30* | x | 2 | 46* | -1
O=C(c1ccc(Cl)c(S(=O)(=O)NCc2ccco2)c1)N1CCN(c2ccccc2F)CC1 | 41* | 0 | -12 | -3 | 7 | x
CC1CN=C(NC(=O)c2cccc([N+](=O)[O-])c2)S1 (centres undefined) | x | x | x | -6 | x | x
CC(C)(O)C#Cc1ccc(CN2CCC(n3nccc3NC(=O)C3CC3)CC2)cc1 | x | x | x | -6 | x | x
C/C(=N\NC(=O)C(c1ccccc1)c1ccccc1)c1ccc(O)cc1 | x | x | x | -1 | x | x
CCN(CC)CC#CC(O)(c1ccccc1)c1ccccc1 | 2 | -1 | 49* | 3 | 8 | -1
O=C(COc1ccc2c(-c3ccccc3)cc(=O)oc2c1)Nc1ccc(CCO)cc1 | x | x | x | 0 | x | x
O=C(NCc1cccs1)C(Cc1ccccc1)NS(=O)(=O)c1cccs1 (centres undefined) | 1 | -2 | -8 | 3 | 6 | -4
Cc1c(C(=O)N(C)C2CC(C)(C)NC(C)(C)C2)oc2c(F)cccc12 | x | x | x | -2 | x | x
CCn1c(SCC(=O)Nc2nncs2)nnc1C(C)NC(=O)c1ccccc1Br (centres undefined) | x | x | x | -3 | x | x
O=C(c1c(F)cccc1F)N1CCCC(c2nc(-c3ccc(F)cc3)no2)C1 (centres undefined) | x | x | x | -2 | x | x

Source: PubChem (several laboratories)
